Assay results taken from ChEMBL document CHEMBL1124258, “(Imidazo[1,2-a]pyrimidin-2-yl)phenylmethanones and related compounds as potential nonsedative anxiolytics” (J Med Chem, 1988).

Assays:
Rattus norvegicus [1] = species: Rattus norvegicus; assay: Minimum Effective Dose (MED) was measured using Food-Conflict test in rats; format: functional; conditions: read-out: MED
Summary of the method: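 Male Lister rats on alternating schedule: five 4-min FI30 unpunished and 3-min FR5 punished components (food-motivated). Oral dosing, first at 50 mg/kg in four rats, then at decreasing doses if active until the minimum effective dose was reached.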

[2] = biological target: GABA-A receptor; anion channel; assay: Inhibition of 0.6 nM [3H]flunitrazepam binding to GABA-A central benzodiazepine receptor of rat forebrain membrane
Summary of the method: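 Rat forebrain membranes with [3H]flunitrazepam at 0.6 nM, modified Squires–Braestrup method. IC50 (nM) read from displacement curves of at least four concentrations, each in triplicate.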

Rattus norvegicus [3] = species: Rattus norvegicus; assay: Minimum Effective Dose(MED was measured by using Licking-Conflict test in rats; format: functional; conditions: read-out: MED
Summary of the method: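 Rats trained to stable suppression of drinking at tone onset. Each session had 1 min unpunished drinking, then a tone lasting through a 3-min punished period.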

Mus musculus [4] = species: Mus musculus; assay: Sedative/muscle relaxant effect in mice by using Rotating-Drum test; format: functional
Summary of the method: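 Male CD-1 mice were placed on a rotating drum (3 cm diameter, 16 rev/min) 1 h after dosing. Mean time on the drum for groups of 10 was expressed as a percentage of the control group mean.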

Mus musculus [5] = assay: Anticonvulsant activity in CD-1 mice with 120 mg/kg of leptazol; format: functional
Summary of the method: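 Male CD-1 mice challenged with leptazol at 120 mg/kg, following Everett and Richards. ED50 (mg/kg po) with 95% confidence limits by Litchfield–Wilcoxon where the doses allowed.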

Mus musculus [6] = species: Mus musculus; assay: Muscle relaxation in mice by using Pull-Up test; format: functional

Row | Compound | minimal effective dose (Rattus norvegicus [1]) [mg/kg] | IC50 [2] [nM] | minimal effective dose (Rattus norvegicus [3]) [mg/kg] | ED50 (Mus musculus [4]) [mg/kg] | ED50 (Mus musculus [5]) [mg/kg] | ED50 (Mus musculus [6]) [mg/kg]
1 | CCCCc1c(OC)nc2nc(C(=O)c3ccccc3)cn2c1CC | 10 | 34 | – | – | – | –
2 | CCCCc1cc(OC)nc2nc(C(=O)c3ccccc3)cn12 | 10 | 340 | – | – | – | –
3 | CCc1cc(OC)nc2nc(C(=O)c3ccccc3)cn12 | 2 | 295 | – | – | – | –
4 | COc1ccc(C(=O)c2cn3c(cc(OC)c4ccccc43)n2)cc1 | > 50 | 37 | – | – | – | –
5 | CCCC(=O)c1cn2c(cc(OC)c3cc(CC)ccc32)n1 | 20 | 535 | – | – | – | –
6 | CCCCc1ccc2c(c1)c(OC)cc1nc(C(=O)c3ccccc3)cn12 | 10 | 25 | – | – | – | –
7 | CCOc1nc2nc(C(=O)c3ccccc3)cn2c2c1CSCC2 | > 50 | > 10000 | – | – | – | –
8 | CCCc1c(SC)nc2nc(C(=O)c3ccccc3)cn2c1CC | 10 | 47 | – | – | – | –
9 | CCc1c(SC)nc2nc(C(=O)c3ccccc3)cn2c1C | 2 | 12 | 2 | 100 | 12.5 | 200
10 | CSc1nc2nc(C(=O)c3ccccc3)cn2c2c1CCC(C)C2 (stereo not given) | 50 | 76 | – | – | – | –
11 | C=CCc1c(OC)nc2nc(C(=O)c3ccccc3)cn2c1CC | 10 | 42 | – | – | – | –
12 | CCCc1c(OC)nc2nc(C(=O)c3ccccc3)cn2c1CC | 10 | 34 | – | – | – | –
13 | COc1nc2nc(C(=O)c3ccccc3)cn2c2c1CSCC2 | 20 | 185 | – | – | – | –
14 | CSc1cc(C)n2cc(C(=O)c3ccccc3)nc2n1 | 5 | 190 | – | – | – | –
15 | COc1nc2nc(C(=O)c3ccccc3)cn2c2c1CCC(C)C2 (stereo not given) | 10 | 135 | – | – | – | –
16 | CSc1nc2nc(C(=O)c3ccccc3)cn2c2c1CSCC2 | 50 | 24 | – | – | – | –
17 | CCOc1nc2nc(C(=O)c3ccccc3)cn2c2c1CCCCC2 | 5 | 4000 | – | – | – | –
18 | O=C(Nc1nccs1)c1cn2c(n1)sc1ccccc12 | – | > 10 | – | – | – | –
19 | CCc1ccc2c(c1)sc1nc(C(=O)c3ccccc3)cn12 | – | 740 | – | – | – | –
20 | CCC(=O)c1cn2c(cc(OC)c3cc(CC)ccc32)n1 | 10 | 135 | – | – | – | –
21 | CCOC(=O)N1Cc2c(OC)nc3nc(C(=O)c4ccccc4)cn3c2C1 | 50 | 10000 | – | – | – | –
22 | COc1cc2nc(C(=O)c3ccccc3)cn2c2ccc(F)cc12 | 10 | 20 | – | – | – | –
23 | CCCc1ccc2c(c1)c(OC)cc1nc(C(=O)c3ccccc3)cn12 | 2 | 16 | – | – | – | –

Row | Compound | minimal effective dose (Rattus norvegicus [1]) [mg/kg] | IC50 [2] [nM] | minimal effective dose (Rattus norvegicus [3]) [mg/kg] | ED50 (Mus musculus [4]) [mg/kg] | ED50 (Mus musculus [5]) [mg/kg] | ED50 (Mus musculus [6]) [mg/kg]
24 | CCc1ccc2c(c1)c(OC)cc1nc(C(=O)c3ccccc3)cn12 | 5 | 14 | 2 | 22.5 | 3.2 | 640
25 | CCCOC(=O)c1cn2c(n1)sc1ccccc12 | – | 470 | – | – | – | –
26 | COc1nc2nc(C(=O)c3ccccc3)cn2c(C)c1CC1CC1 | 10 | 30 | – | – | – | –
27 | CCCc1c(OC)nc2nc(C(=O)c3ccccc3)cn2c1C | 5 | 85 | 5 | 100 | 200 | 100
28 | O=C(Nc1cccc(Cl)c1)c1cn2c(n1)sc1ccccc12 | – | > 10000 | – | – | – | –
29 | COc1cc2nc(C(=O)c3cccs3)cn2c2ccccc12 | > 50 | 24 | – | – | – | –
30 | CSc1nc2nc(C(=O)c3ccccc3)cn2c2c1CCCC2 | 10 | 9 | – | – | – | –
31 | COc1nc2nc(C(=O)c3ccccc3)cn2c2c1CSC2 | > 50 | 430 | – | – | – | –
32 | C=CCc1c(OC)nc2nc(C(=O)c3ccccc3)cn2c1C | 5 | 45 | 10 | 100 | 54 | –
33 | COc1nc2nc(C(=O)c3ccccc3)cn2c(C)c1OC | 5 | 1000 | – | – | – | –
34 | CC(C)OC(=O)c1cn2c(n1)sc1ccccc12 | – | 160 | – | – | – | –
35 | CCc1ccc2c(c1)c(OC)cc1nc(C(C)=O)cn12 | 20 | 1300 | – | – | – | –
36 | CCOc1nc2nc(C(=O)c3ccccc3)cn2c2c1CCCC2 | > 50 | 2000 | – | – | – | –
37 | COc1nc2nc(C(=O)c3ccccc3)cn2c2c1CCC2 | 20 | 200 | – | – | – | –
38 | CCc1cn2cc(C(=O)c3ccccc3)nc2nc1OC | 5 | 1500 | – | – | – | –
39 | COc1cc2nc(C(=O)c3ccccc3)cn2c2ccc(C(C)C)cc12 | 5 | 10 | – | – | – | –
40 | CCOC(=O)Cc1cn2c(n1)sc1ccccc12 | – | > 10 | – | – | – | –
41 | C=CCc1c(SC)nc2nc(C(=O)c3ccccc3)cn2c1C | 5 | 8 | – | – | – | –
42 | COc1cc2nc(C(=O)c3ccccc3)cn2c2ccc(C)cc12 | 5 | 21 | – | – | – | –
43 | O=C(O)c1cn2c(n1)sc1ccccc12 | – | > 10 | – | – | – | –
44 | CCCCc1c(OC)nc2nc(C(=O)c3ccccc3)cn2c1C | 2 | 42 | – | – | – | –
45 | CCc1ccc2c(c1)c(OC)c(C)c1nc(C(=O)c3ccccc3)cn12 | 2 | 7 | – | – | – | –
46 | COc1cc2nc(C(=O)c3ccccc3)cn2c2ccccc12 | 5 | 57 | – | – | – | –

Row | Compound | minimal effective dose (Rattus norvegicus [1]) [mg/kg] | IC50 [2] [nM] | minimal effective dose (Rattus norvegicus [3]) [mg/kg] | ED50 (Mus musculus [4]) [mg/kg] | ED50 (Mus musculus [5]) [mg/kg] | ED50 (Mus musculus [6]) [mg/kg]
47 | O=C(OC1CCCCC1)c1cn2c(n1)sc1ccccc12 | – | 7100 | – | – | – | –
48 | COc1cc2nc(C(=O)c3ccccc3)cn2c2cc(C)c(C)cc12 | 5 | 100 | – | – | – | –
49 | CSc1nc2nc(C(=O)c3ccccc3)cn2c2c1CCC2 | 2 | 35 | – | – | – | –
50 | CCc1c(OC)nc2nc(C(=O)c3ccccc3)cn2c1CC | 2 | 107 | – | – | – | –
51 | CCc1ccc2c(c1)c(OC)c(CC)c1nc(C(=O)c3ccccc3)cn12 | 20 | 135 | – | – | – | –
52 | COC(=O)c1cn2c(n1)sc1ccccc12 | – | 60 | – | – | – | –
53 | CCOC(=O)c1cn2c(n1)sc1ccccc12 | – | 120 | – | – | – | –
54 | O=C(OCc1ccccc1)c1cn2c(n1)sc1ccccc12 | – | 50 | – | – | – | –
55 | CCSc1nc2nc(C(=O)c3ccccc3)cn2c2c1CCC2 | 50 | 1850 | – | – | – | –
56 | CCOC(=O)c1cn2c(n1)sc1cc(CC)ccc12 | – | 4000 | – | – | – | –
57 | COc1nc2nc(C(=O)c3ccccc3)cn2c2c1CCCC2 | 5 | 61 | 5 | 200 | 100 | 500
58 | CCCc1cc(OC)nc2nc(C(=O)c3ccccc3)cn12 | 1 | 535 | – | – | – | –
59 | CC1(C)COC(c2cn3c(n2)sc2ccccc23)=N1 | – | > 10000 | – | – | – | –
60 | O=C(c1ccccc1)c1cn2c(n1)sc1ccccc12 | – | 85 | – | – | – | –
61 | COc1nc2nc(C(=O)c3ccccc3)cn2c2c1CCCCC2 | 10 | 125 | – | – | – | –
62 | COc1cc(C)n2cc(C(=O)c3ccccc3)nc2n1 | 5 | 800 | – | – | – | –
63 | CCOc1nc2nc(C(=O)c3ccccc3)cn2c2c1CCC2 | 50 | > 10000 | – | – | – | –
64 | COc1cc2nc(C(=O)c3ccc(C)cc3)cn2c2ccccc12 | > 50 | 19 | – | – | – | –
65 | CCc1ccc2c(c1)c(OC)cc1nc(C(=O)c3ccccn3)cn12 | 5 | 9 | – | – | – | –
66 | CCCc1cc(SC)nc2nc(C(=O)c3ccccc3)cn12 | 10 | 89 | – | – | – | –
67 | COc1cc2nc(C(=O)c3ccc(Cl)cc3)cn2c2ccccc12 | > 50 | 96 | – | – | – | –
68 | CNC1=Nc2ccc(Cl)cc2C(c2ccccc2)=[N+]([O-])C1 [CHLORDIAZEPOXIDE] | 5 | – | 2 | 6.8 | 1.9 | 16
69 | CCc1c(OC)nc2nc(C(=O)c3ccccc3)cn2c1C [DIVAPLON] | 2 | 56 | 2 | 200 | 21 | 200
